The values that follow come from ChEMBL document CHEMBL1136987, “Synthesis and evaluation of sphingosine analogues as inhibitors of sphingosine kinases” (J Med Chem, 2009).

Activity calls are given as the source filed them. No cut-off for these calls is given here.

In assay [1] the test system is U-937. Briefly: Antiproliferative activity against human U937 cells at 10 uM after 24 to 72 hrs by MTT assay. The class given is functional. The gist of the method:
(§1)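 U937 or HL60 cells in RPMI 1640 with 10% FBS and 1% L-glutamine; 50 000 cells/well at 1 × 10^6 cells/mL. Compound at 10 µM, DMSO 0.5% of volume as vehicle control. Incubated 24, 48, 72 h at 37 °C, 5% CO2. MTT (4 mg/mL in RPMI) added for 2 h in dark, crystals dissolved in DMSO/glycine buffer, A570 read.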
(In general: Tetrazolium assays rely on reduction of a dye to a coloured formazan, in cell work by metabolically active cells.)

Assay [2] deals with T1, Sphingosine kinase 1 (Homo sapiens, UniProt Q9NYA1). Briefly: Inhibition of human SPHK1 expressed in human U937 cells assessed as inhibition of endogenous sphingosine-1-phosphate levels at 5 uM after 2 hrs by ELISA. The class given is cell-based. The note with it: U-937. The procedure, abridged:
(§2)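 U937 cells transfected with huSPHK1 or huSPHK2 plasmid, then incubated with or without inhibitor at 5 µM for 2 h. Endogenous S1P was measured by competitive ELISA (sensitivity 30 nM).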
In general terms: An ELISA detects its analyte on a solid surface through an enzyme-linked reagent.

In assay [3] the test system is HL-60. Briefly: Antiproliferative activity against human HL60 cells at 10 uM after 24 to 72 hrs by MTT assay. The class given is functional. The gist of the method:
as §1

Assay [4] deals with T1, Sphingosine kinase 1. Briefly: Inhibition of EGFP-fused human SPHK1 expressed in CHO cells. The class given is cell-based. The procedure, abridged: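 SPHK1 from transfected CHO cell lysates (40 µg per tube), sphingosine-BSA and γ-[32P]ATP, 30 min at 37 °C. Compounds tested at 0, 10, 25, 50 and 100 µM. Radiolabelled S1P measured by TLC and phosphorimaging. IC50 obtained from triplicate experiments and reported as mean ± SD.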

Assay [5] deals with T2, Sphingosine kinase 2 (Homo sapiens) (UniProt Q9NRA0).
T2 sequence (whole entry): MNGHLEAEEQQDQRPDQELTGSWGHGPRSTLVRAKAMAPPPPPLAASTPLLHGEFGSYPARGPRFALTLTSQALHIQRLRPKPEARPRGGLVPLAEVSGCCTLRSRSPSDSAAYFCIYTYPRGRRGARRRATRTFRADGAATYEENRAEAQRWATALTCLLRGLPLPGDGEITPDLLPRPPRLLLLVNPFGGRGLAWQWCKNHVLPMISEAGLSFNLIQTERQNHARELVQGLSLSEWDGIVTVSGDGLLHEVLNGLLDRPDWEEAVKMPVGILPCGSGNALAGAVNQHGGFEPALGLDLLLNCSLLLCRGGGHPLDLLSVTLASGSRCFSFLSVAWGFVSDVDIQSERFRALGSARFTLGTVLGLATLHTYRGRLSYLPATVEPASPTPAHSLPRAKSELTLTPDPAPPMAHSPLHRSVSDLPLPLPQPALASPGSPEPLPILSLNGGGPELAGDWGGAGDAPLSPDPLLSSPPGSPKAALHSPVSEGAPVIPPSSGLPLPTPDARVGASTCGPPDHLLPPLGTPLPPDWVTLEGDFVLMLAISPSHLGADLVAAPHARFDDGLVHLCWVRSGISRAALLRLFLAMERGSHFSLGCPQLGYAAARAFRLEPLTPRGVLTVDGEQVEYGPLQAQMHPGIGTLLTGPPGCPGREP
The assay can be described thus: Effect on human cloned SPHK2 activity expressed in CHO cells at 10 uM relative to basal level. The class given is cell-based. The procedure, abridged:
(§3)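 Enzyme source: lysates (40 µg protein) of CHO cells transiently transfected (Lipofectamine 2000) with human SPHK1 (EGFP fusion) or SPHK2 plasmid. Compound at 10 µM in sphingosine kinase buffer with sphingosine-BSA complex (1 mM stock) and cold plus γ-[32P]ATP; 30 min at 37 °C. Lipids extracted with acidified chloroform/methanol, run on TLC, phosphorimaged; triplicate lanes per tube.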

In assay [6] the target is Protein kinase C alpha type (Homo sapiens) (UniProt P17252). The assay can be described thus: Inhibition of human PKCalpha at 100 uM by gel electrophoresis. The gist of the method:
(§4)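 PepTag nonradioactive assay: purified human PKCα with C1 peptide, PKC activator and reaction buffer. Inhibitor at 10, 25, 50, 75 or 100 µM, preincubated 2 min, then 30 min at 30 °C with enzyme. Stopped at 95 °C for 10 min.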

The target in assay [7] is T1, Sphingosine kinase 1. Briefly: Effect on EGFP-fused human SPHK1 activity expressed in CHO cells at 10 uM relative to basal level. The class given is cell-based. The procedure, abridged:
as §3

In assay [8] the test system is U-937. Briefly: Inhibition of TNF-alpha-induced sphingosine-1-phosphate levels in human U937 cells at 5 uM after 2 hrs by ELISA. The class given is functional, cell-based. The procedure, abridged:
(§5)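 Human monocytic U937 cells, stimulated or not with TNFα, were incubated with or without inhibitor at 5 µM for 2 h. Cellular S1P was quantified by competitive S1P ELISA (sensitivity 30 nM).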

Assay [9] addresses T2, Sphingosine kinase 2 (Homo sapiens). Briefly: Inhibition of human cloned SPHK2 expressed in CHO cells at 10 uM. The class given is cell-based. The gist of the method: as §3
The target of assay [10] is T1, Sphingosine kinase 1. Briefly: Inhibition of EGFP-fused human SPHK1 expressed in CHO cells using D-erythro-sphingosine as substrate by Michaelis-Menten plot. The procedure, abridged: (§6)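 Kinetics of huSPHK1 or huSPHK2 from transfected CHO lysates, with D-erythro-sphingosine as substrate, in the 32P-ATP TLC assay (30 min, 37 °C). Michaelis-Menten behaviour was used to derive Km for sphingosine and Ki for the inhibitors.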

Assay [11] concerns the target T1, Sphingosine kinase 1. The assay can be described thus: Inhibition of EGFP-fused human SPHK1 expressed in CHO cells at 10 uM. The class given is cell-based. The procedure, abridged:
as §3

Assay [12] has as its target T2, Sphingosine kinase 2 (Homo sapiens). Briefly: Inhibition of human SPHK2 expressed in human U937 cells assessed as inhibition of endogenous sphingosine-1-phosphate levels at 5 uM after 2 hrs by ELISA. The note with it: U-937. The class given is cell-based. The gist of the method:
as §2

The test system of assay [13] is U-937. The assay can be described thus: Inhibition of basal sphingosine-1-phosphate levels in human U937 cells at 5 uM after 2 hrs by ELISA. The class given is functional, cell-based. The gist of the method:
as §5

Assay [14] deals with T3, Sphingosine kinase 2 (Homo sapiens, UniProt Q9NRA0).
T3 sequence (Q9NRA0 whole entry): T2 sequence (whole entry)
The assay can be described thus: Inhibition of human cloned SPHK2 expressed in CHO cells using D-erythro-sphingosine as substrate by Michaelis-Menten plot. The procedure, abridged: as §6

Assay [15] deals with Protein kinase C alpha type (Homo sapiens) (UniProt P17252). The assay can be described thus: Inhibition of human PKCalpha at 50 uM by gel electrophoresis. The gist of the method: as §4

T1 sequence (Q9NYA1 whole entry): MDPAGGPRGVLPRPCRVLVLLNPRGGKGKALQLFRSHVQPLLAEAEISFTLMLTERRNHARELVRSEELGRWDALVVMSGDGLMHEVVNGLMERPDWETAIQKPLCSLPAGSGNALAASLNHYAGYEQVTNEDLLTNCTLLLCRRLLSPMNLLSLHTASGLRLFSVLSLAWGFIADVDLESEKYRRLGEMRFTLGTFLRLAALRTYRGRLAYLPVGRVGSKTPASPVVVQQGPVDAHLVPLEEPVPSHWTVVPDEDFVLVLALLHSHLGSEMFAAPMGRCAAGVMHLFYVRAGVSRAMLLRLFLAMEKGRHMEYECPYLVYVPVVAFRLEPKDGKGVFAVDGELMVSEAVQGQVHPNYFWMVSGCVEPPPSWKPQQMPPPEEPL

On to `CCCCCCCCCCCCCC#CC(=O)[C@@H]1COC(C)(C)N1C(=O)OC(C)(C)C`, for which the Activity in [1] worked out at 10%; in assay [3] it was 10%; in assay [5], 117%; in assay [7] it was 45.3%. Besides, the outcome in assay [2], in assay [6] and in assay [8] was Active. 3.3 µM corresponded to half-maximal inhibition in assay [4] (IC50). The inhibition (in general, how much of the control response was suppressed) in assay [9] is “inactive”. Moreover, in assay [10], the Ki (commonly the dissociation constant of the complex between target and ligand, obtained from inhibition or displacement) amounted to 3 µM. In assay [11], this molecule gave an inhibition of 54.7%.
For the molecule `CCCCC#CC(=O)[C@H](CO)NC(=O)OC(C)(C)C`, the results for the Activity in [5] and in [7] were 117% and 106%, respectively. In addition, the inhibition result in [9] and in assay [11] was “inactive” in each case.
Take `CCCCC#C[C@@H](O)[C@@H](N)CO`: the Activity in assay [5] worked out at 109%; in assay [7], 132%. Further, the inhibition entry in assay [9] and in assay [11] was “inactive” throughout.
`CCCCCCCCC#CC(=O)[C@H](CO)NC(=O)OC(C)(C)C`: the Activity in assay [5] stood at 89.9%; in assay [7], 95.8%. For the same molecule, in [9], the inhibition result was “inactive”. The inhibition in assay [11] is 4.2%.
In the same order, the values of `CCCCC#C[C@H](O)[C@H](CO)NC(=O)OC(C)(C)C` are 111%, 117%, “inactive” and “inactive”.
In the same order, the values of `CCCCCCCCC#C[C@@H](O)[C@@H](N)CO` are 116%, 86.3%, “inactive” and 13.7%.
In the same order, the values of `CCCCCCC(=O)[C@@H]1COC(C)(C)N1C(=O)OC(C)(C)C` are 126%, 95.3%, “inactive” and 4.71%.
For `CCCCCCCCCCCCC/C=C/[C@@H](O)[C@H](CO)N(C)C` [DIMETHYLSPINGOSINE], the outcome in assay [12], in assay [13], in assay [15] and in assay [8] was Active. In addition, the inhibition constant (Ki) in assay [14] stood at 12.5 µM. For the same molecule, the Activity in assay [5] is 67%. The inhibition in [9] came out at 33%.
On to `CCCCC#CC(=O)[C@@H]1COC(C)(C)N1C(=O)OC(C)(C)C`, for which the Activity in assay [5] was 115%; in assay [7], 90.9%. Further, in assay [9], the inhibition entry was “inactive”. The molecule further displayed an inhibition in [11] of 9.08%.
Consider `CCCCCCCCCCCCCC#CC(=O)[C@H](CO)NC(=O)OC(C)(C)C`, for which the outcome in [1], in assay [12], in assay [2] and in assay [13] was Active. Also, the IC50 – broadly, the concentration that gives 50% inhibition – in [4] came to 1.2 µM. Moreover, the Activity in assay [5] was determined as 45.9%; in assay [7], 43.1%. Besides, the outcome in assay [8] was inactive. For the same molecule, the values for the inhibition in assay [9] and in assay [11] were 54.1% and 56.9%, respectively. In assay [10], this molecule yielded a Ki of 1 µM.
For the molecule `CCCCCCCCC#CC(=O)[C@@H]1COC(C)(C)N1C(=O)OC(C)(C)C`, the Activity in assay [5] was 62.8%; in assay [7] it was 84.8%. The inhibition turned out to be 37.2% in assay [9] and 15.2% in assay [11].
In the same order, the values of `CCCCCCCCCCCCCC#C[C@@H](O)[C@@H]1COC(C)(C)N1C(=O)OC(C)(C)C` are 123%, 112%, “inactive” and “inactive”.
Consider `CCCCCCCCCCCCCC#C[C@@H](O)[C@@H](N)CO`, for which the Activity was 152% in assay [5] and 75.6% in [7]. The inhibition result in assay [9] is “inactive”. In assay [11], this molecule registered an inhibition of 24.4%.
